# Laboratory results reported in ChEMBL document CHEMBL1137494, “The antiviral drug ribavirin is a selective inhibitor of S-adenosyl-L-homocysteine hydrolase from Trypanosoma cruzi” (Bioorg Med Chem, 2007).
# What was measured:
# [1] = target: Adenosylhomocysteinase (Homo sapiens) (UniProt P23526); experiment: Inactivation of human recombinant S-adenosyl-L-homocysteine hydrolase NAD+ form expressed in Escherichia coli JM109 at 100 uM
# Procedure, shortened: (§1)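 Enzyme (1 μM), fully reconstituted with NAD+, incubated with 100 μM ribavirin and 50 μM NAD+ in phosphate pH 7.2 at 37 °C; remaining hydrolytic activity (AdoHcy → Ado + Hcy, ADA-coupled, DTNB read at 412 nm, 22 °C) sampled over time; first-order inactivation rate constant.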
# Trypanosoma cruzi [2] = experiment: Inactivation of Trypanosoma cruzi recombinant S-adenosyl-L-homocysteine hydrolase NAD+ form expressed in Escherichia coli JM109 at 100 uM; procedure, shortened: as §1
# [3] = target: Adenosylhomocysteinase (Homo sapiens) (UniProt P23526); experiment: Inactivation of human recombinant S-adenosyl-L-homocysteine hydrolase NAD+ form expressed in Escherichia coli JM109 assessed as increase in fluorescence at 200 uM
# Procedure, shortened: (§2)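 NAD+-reconstituted enzyme (10 μM) incubated with 200 μM ribavirin plus 100 μM NAD+ in 50 mM phosphate pH 7.2, 1 mM EDTA at 37 °C; rise in NADH fluorescence (ex 340/em 450 nm) followed over time and fit to first-order relationship.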
# Trypanosoma cruzi [4] = experiment: Inactivation of Trypanosoma cruzi recombinant S-adenosyl-L-homocysteine hydrolase NAD+ form expressed in Escherichia coli JM109 assessed as increase in fluorescence at 200 uM; procedure, shortened: as §2
# Trypanosoma cruzi [5] = experiment: Inactivation of Trypanosoma cruzi recombinant S-adenosyl-L-homocysteine hydrolase NADH form expressed in Escherichia coli JM109 assessed by measuring fluorescence
# [6] = target: Adenosylhomocysteinase (Homo sapiens) (UniProt P23526); experiment: Binding to human recombinant S-adenosyl-L-homocysteine hydrolase NADH form expressed in Escherichia coli JM109
# Procedure, shortened: (§3)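 Apo-enzyme reconstituted with 1 mM NADH (pH 8.5, 12 h, 4 °C) and gel-filtration purified; 10 μM enzyme incubated with ribavirin 0-6 mM in 50 mM phosphate pH 7.2, 1 mM EDTA, 37 °C. Quenching of bound NADH fluorescence (ex 340/em 450 nm) fit to hyperbolic saturation model to give dissociation constant KR.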
# Trypanosoma cruzi [7] = experiment: Binding to Trypanosoma cruzi recombinant S-adenosyl-L-homocysteine hydrolase NADH form expressed in Escherichia coli JM109; procedure, shortened: as §3
# [8] = target: Adenosylhomocysteinase (Homo sapiens) (UniProt P23526); experiment: Ratio of kinact for human recombinant S-adenosyl-L-homocysteine hydrolase NAD+ form to KI for human recombinant S-adenosyl-L-homocysteine hydrolase NAD+
# Trypanosoma cruzi [9] = experiment: Ratio of kinact for Trypanosoma cruzi recombinant S-adenosyl-L-homocysteine hydrolase NAD form to KI for Trypanosoma cruzi recombinant S-adenosyl-L-homocysteine hydrolase NAD form
# Sequence of Adenosylhomocysteinase (Homo sapiens) (P23526 2-432 limits assumed): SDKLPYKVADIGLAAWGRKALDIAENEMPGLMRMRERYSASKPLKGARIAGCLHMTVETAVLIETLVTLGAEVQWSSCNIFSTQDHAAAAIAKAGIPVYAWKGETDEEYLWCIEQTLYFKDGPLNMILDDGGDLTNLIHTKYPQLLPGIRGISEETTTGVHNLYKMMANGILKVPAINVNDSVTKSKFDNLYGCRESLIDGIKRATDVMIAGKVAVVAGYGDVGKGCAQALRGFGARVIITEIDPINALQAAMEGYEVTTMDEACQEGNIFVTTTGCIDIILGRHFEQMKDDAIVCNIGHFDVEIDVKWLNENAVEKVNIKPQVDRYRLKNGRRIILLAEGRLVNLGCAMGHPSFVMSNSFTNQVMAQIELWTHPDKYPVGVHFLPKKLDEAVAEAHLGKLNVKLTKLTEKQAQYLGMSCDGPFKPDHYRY
Structure (SMILES),Activity [1],Activity (Trypanosoma cruzi [2]),Fluorescence intensity [3],Fluorescence intensity (Trypanosoma cruzi [4]),Activity (Trypanosoma cruzi [5]),KR [6],KR (Trypanosoma cruzi [7]),Ratio [8],Ratio (Trypanosoma cruzi [9]),Fluorescence intensity (Trypanosoma cruzi [5])
NC(=O)c1ncn([C@@H]2O[C@H](CO)[C@@H](O)[C@H]2O)n1,Dose-dependent effect,Dose-dependent effect,182000,227000,3.13 10^10/M,407 µM,586 µM,0.56 M⁻¹ s⁻¹,3.92 M⁻¹ s⁻¹,–
Nc1ncnc2c1ncn2[C@@H]1C=C[C@@H](O)[C@H]1O,–,–,–,–,–,–,–,–,–,5.4%
